# Experiments:
# [1] = biological target: T1, Amine oxidase [flavin-containing] A (Rattus norvegicus, UniProt P21396); experiment: Inhibitory activity of compound against Monoamine oxidase A isolated from rat liver mitochondria using [14C]5-HT creatinine sulfate; NI denotes no inhibition at 1000 uM
# T1 sequence (P21396 whole entry): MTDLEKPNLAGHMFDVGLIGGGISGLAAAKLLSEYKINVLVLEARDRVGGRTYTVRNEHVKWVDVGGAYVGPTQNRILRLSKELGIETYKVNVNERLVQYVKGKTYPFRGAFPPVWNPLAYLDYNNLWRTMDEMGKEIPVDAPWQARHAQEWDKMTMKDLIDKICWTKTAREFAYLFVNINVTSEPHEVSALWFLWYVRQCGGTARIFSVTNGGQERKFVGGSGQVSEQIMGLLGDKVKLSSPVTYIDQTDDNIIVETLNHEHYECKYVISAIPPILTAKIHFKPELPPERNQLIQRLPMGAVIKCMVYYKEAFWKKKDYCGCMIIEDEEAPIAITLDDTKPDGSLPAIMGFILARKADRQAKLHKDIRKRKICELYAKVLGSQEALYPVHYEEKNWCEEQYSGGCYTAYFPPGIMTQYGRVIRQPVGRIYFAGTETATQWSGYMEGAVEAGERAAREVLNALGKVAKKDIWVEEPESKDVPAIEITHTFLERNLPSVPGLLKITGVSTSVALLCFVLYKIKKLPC
# Summary of the method: (§1)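 Rat liver mitochondria from differential centrifugation, in 50 mM phosphate buffer pH 7.4. Preincubated with inhibitor (10⁻⁸–10⁻³ or 10⁻⁴ M) for 60 min at 37 °C. MAO-A activity measured radiometrically as ¹⁴C-aldehyde formed from 0.1 mM [¹⁴C]-5-hydroxytryptamine creatinine sulfate; IC50 reported.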
# [2] = biological target: T2, Amine oxidase [flavin-containing] B (Rattus norvegicus, UniProt P19643); experiment: Inhibitory activity against Monoamine oxidase B isolated from rat liver mitochondria using [14C]phenylethylamine; NI denotes no inhibition at 1000 uM
# T2 sequence (P19643 whole entry): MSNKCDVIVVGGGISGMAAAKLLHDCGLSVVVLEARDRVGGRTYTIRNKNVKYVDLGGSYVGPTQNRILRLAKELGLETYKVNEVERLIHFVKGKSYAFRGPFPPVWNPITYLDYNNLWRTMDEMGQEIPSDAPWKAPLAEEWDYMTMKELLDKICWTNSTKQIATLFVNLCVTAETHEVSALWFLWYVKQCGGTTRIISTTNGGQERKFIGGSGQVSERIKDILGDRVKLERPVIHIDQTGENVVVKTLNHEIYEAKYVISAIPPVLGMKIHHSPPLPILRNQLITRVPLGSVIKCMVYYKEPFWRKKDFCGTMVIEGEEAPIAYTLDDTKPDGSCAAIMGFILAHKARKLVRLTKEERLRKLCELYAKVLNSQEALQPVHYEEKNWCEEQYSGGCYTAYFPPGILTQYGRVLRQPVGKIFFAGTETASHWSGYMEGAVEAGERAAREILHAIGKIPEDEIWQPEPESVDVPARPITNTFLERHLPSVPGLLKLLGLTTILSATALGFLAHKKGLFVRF
# Summary of the method: (§2)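 Rat liver mitochondria from differential centrifugation, in 50 mM phosphate buffer pH 7.4. Preincubated with inhibitor (10⁻⁸–10⁻³ or 10⁻⁴ M) for 60 min at 37 °C. MAO-B activity measured radiometrically as ¹⁴C-aldehyde formed from 10 μM [¹⁴C]-phenylethylamine; IC50 reported.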
# [3] = tested on: Mycobacterium tuberculosis; experiment: In vitro inhibition of Mycobacterium tuberculosis H37Rv, determined at 0.2 ug/mL; format: functional
# Summary of the method: (§3)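 M. tuberculosis H37Rv (Pasteur) grown twice for 1 week each in Dubos broth at 37 °C, washed, then filtered to remove clumps. 25 × 10⁴ CFU per well in RPMI 1640 with 5 mM HEPES, 2 mM L-glutamine and 2% FBS. Compound added from DMSO stock; 5,6-[³H]-uracil added at 24 h, then 18 h at 37 °C.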
# [4] = tested on: Mycobacterium tuberculosis; experiment: In vitro inhibition of Mycobacterium tuberculosis H37Rv, determined at 2 ug/mL; format: functional; summary of the method: as §3
# [5] = tested on: Mycobacterium tuberculosis; experiment: In vitro inhibition of Mycobacterium tuberculosis H37Rv, determined at 20 ug/mL; format: functional; summary of the method: as §3
# [6] = biological target: T1, Amine oxidase [flavin-containing] A; experiment: Inhibition of Monoamine oxidase A from rat liver mitochondria; summary of the method: as §1
# [7] = biological target: T2, Amine oxidase [flavin-containing] B; experiment: Inhibition of Monoamine oxidase B from rat liver mitochondria; summary of the method: as §2
# [8] = tested on: Mycobacterium tuberculosis; experiment: Minimal inhibitory activity of compound against Mycobacterium tuberculosis H37Rv; format: functional
# Summary of the method: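 Same H37Rv [³H]-uracil incorporation assay: compound at final 20, 2.0 and 0.2 μg/mL, 24 h, then 1 μCi 5,6-[³H]-uracil for 18 h at 37 °C, harvested on filters, scintillation counted, triplicate. MIC50 is the concentration giving 50% reduction in cpm versus drug-free plate at the same bacterial dilution.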
smiles,measurement,setting,value
Nc1[nH]nc2c3ccccc3nc-2c1-c1ccc(F)cc1,IC50,[1],No inhibition
same,IC50,[2],No inhibition
same,inhibition at 0.2 µg/mL,[3],0%
same,inhibition at 2 µg/mL,[4],0%
same,inhibition at 20 µg/mL,[5],35.1%
Nc1[nH]nc2c3ccccc3nc-2c1-c1ccccc1Cl,IC50,[6],316 µM
same,IC50,[2],No inhibition
same,inhibition at 0.2 µg/mL,[3],0%
same,inhibition at 2 µg/mL,[4],0%
same,inhibition at 20 µg/mL,[5],35%
CCn1c2ccccc2c2nnc(N)c(-c3ccc(C(C)C)cc3)c21,IC50,[6],100 µM
same,IC50,[7],15.8 µM
same,inhibition at 0.2 µg/mL,[3],0%
same,inhibition at 2 µg/mL,[4],10.5%
same,inhibition at 20 µg/mL,[5],94.3%
same,MIC50,[8],10.5 µg/mL
CC(C)c1ccc(-c2c(N)nnc3c4ccccc4n(C)c23)cc1,IC50,[6],14.1 µM
same,IC50,[7],316 µM
same,inhibition at 0.2 µg/mL,[3],21.3%
same,inhibition at 2 µg/mL,[4],63.6%
same,inhibition at 20 µg/mL,[5],88%
same,MIC50,[8],1.42 µg/mL
Nc1[nH]nc2c3ccccc3nc-2c1-c1ccccc1F,IC50,[6],631 µM
same,IC50,[2],No inhibition
same,inhibition at 0.2 µg/mL,[3],0%
same,inhibition at 2 µg/mL,[4],0%
same,inhibition at 20 µg/mL,[5],40.3%
CC(C)c1ccc(-c2c3nc4ccccc4c-3n[nH]c2N)cc1,IC50,[6],> 1000 µM
same,IC50,[7],> 1000 µM
same,inhibition at 0.2 µg/mL,[3],8.7%
same,inhibition at 2 µg/mL,[4],32.9%
same,inhibition at 20 µg/mL,[5],61.9%
same,MIC50,[8],12.6 µg/mL
Nc1[nH]nc2c3ccccc3nc-2c1-c1cccc(Br)c1,inhibition at 0.2 µg/mL,[3],0%
same,inhibition at 2 µg/mL,[4],0%
same,inhibition at 20 µg/mL,[5],32%
CC(C)c1ccc(-c2c3nc4ccc(Br)cc4c-3n[nH]c2N)cc1,IC50,[6],63 µM
same,IC50,[7],79 µM
same,inhibition at 0.2 µg/mL,[3],7.1%
same,inhibition at 2 µg/mL,[4],56.3%
same,inhibition at 20 µg/mL,[5],88.5%
same,MIC50,[8],1.77 µg/mL
Cn1c2ccccc2c2nnc(O)c(-c3ccccc3)c21,inhibition at 20 µg/mL,[5],0%
Cn1c2ccccc2c2nnc(N)c(-c3ccccc3Cl)c21,IC50,[6],~1000 µM
same,IC50,[7],~1000 µM
same,inhibition at 0.2 µg/mL,[3],0%
same,inhibition at 2 µg/mL,[4],0%
same,inhibition at 20 µg/mL,[5],3.1%
COc1ccc(-c2c3nc4ccccc4c-3n[nH]c2N)cc1,inhibition at 0.2 µg/mL,[3],0%
same,inhibition at 2 µg/mL,[4],0%
same,inhibition at 20 µg/mL,[5],30.2%
same,MIC50,[8],14.9 µg/mL
CC(C)c1ccc(-c2c(N)nnc3c4cc(Br)ccc4n(C)c23)cc1,inhibition at 0.2 µg/mL,[3],0%
same,inhibition at 2 µg/mL,[4],0%
same,inhibition at 20 µg/mL,[5],60.7%
same,MIC50,[8],17.1 µg/mL
Oc1[nH]nc2c3ccccc3nc-2c1-c1ccccc1,inhibition at 20 µg/mL,[5],0%
Cn1c2ccccc2c2nnc(NC=O)c(-c3ccccc3)c21,inhibition at 20 µg/mL,[5],0%
CC(C)c1ccc(-c2c(O)nnc3c4ccccc4n(C)c23)cc1,inhibition at 20 µg/mL,[5],0%
Cc1ccc(-c2c(N)nnc3c4ccccc4n(C)c23)cc1,inhibition at 0.2 µg/mL,[3],0%
same,inhibition at 2 µg/mL,[4],0%
same,inhibition at 20 µg/mL,[5],62.3%
Nc1nnc2c([nH]c3ccccc32)c1-c1ccccc1,IC50,[1],No inhibition
same,IC50,[2],No inhibition
same,inhibition at 0.2 µg/mL,[3],2.3%
same,inhibition at 2 µg/mL,[4],25.5%
same,inhibition at 20 µg/mL,[5],28.5%
NNC(=O)c1ccncc1 [ISONIAZID],inhibition at 0.2 µg/mL,[3],49.7%
same,inhibition at 2 µg/mL,[4],59.1%
same,inhibition at 20 µg/mL,[5],68.7%
same,MIC50,[8],0.25 µg/mL
Cc1ccc(-c2c3nc4ccccc4c-3n[nH]c2N)cc1,IC50,[6],31.6 µM
same,IC50,[7],158 µM
same,inhibition at 0.2 µg/mL,[3],0%
same,inhibition at 2 µg/mL,[4],0%
same,inhibition at 20 µg/mL,[5],40.5%
same,MIC50,[8],16.5 µg/mL
Cn1c2ccccc2c2nnc(N)c(-c3ccccc3F)c21,IC50,[1],No inhibition
same,IC50,[7],41.6 µM
same,inhibition at 0.2 µg/mL,[3],0%
same,inhibition at 2 µg/mL,[4],0%
same,inhibition at 20 µg/mL,[5],45.3%
CN(C)c1ccc(-c2c3nc4ccccc4c-3n[nH]c2N)cc1,IC50,[6],79.4 µM
same,IC50,[7],~1000 µM
same,inhibition at 0.2 µg/mL,[3],5.2%
same,inhibition at 2 µg/mL,[4],10%
same,inhibition at 20 µg/mL,[5],66%
CCn1c2ccccc2c2nnc(N)c(-c3ccc(C)cc3)c21,IC50,[1],No inhibition
same,IC50,[7],11 µM
same,inhibition at 0.2 µg/mL,[3],0%
same,inhibition at 2 µg/mL,[4],0%
same,inhibition at 20 µg/mL,[5],30.1%
CC(=O)N(C(C)=O)c1nnc2c3ccccc3n(C)c2c1-c1ccccc1,inhibition at 20 µg/mL,[5],0%
CCn1c2ccccc2c2nnc(N)c(-c3ccccc3Cl)c21,IC50,[6],~1000 µM
same,IC50,[7],~1000 µM
same,inhibition at 0.2 µg/mL,[3],0%
same,inhibition at 2 µg/mL,[4],0%
same,inhibition at 20 µg/mL,[5],15.9%
CO[C@H]1/C=C/O[C@@]2(C)Oc3c(C)c(O)c4c(O)c(c(/C=N/N5CCN(C)CC5)c(O)c4c3C2=O)NC(=O)/C(C)=C\C=C\[C@H](C)[C@H](O)[C@@H](C)[C@@H](O)[C@@H](C)[C@H](OC(C)=O)[C@@H]1C [RIFAMPIN],inhibition at 0.2 µg/mL,[3],54.8%
same,inhibition at 2 µg/mL,[4],91.7%
same,inhibition at 20 µg/mL,[5],94.3%
same,MIC50,[8],0.1 µg/mL
CC(C)c1ccc(-c2c(N3C(=O)c4ccccc4C3=O)nnc3c4ccccc4n(C)c23)cc1,inhibition at 20 µg/mL,[5],0%
Nc1nnc2c3ccccc3n(Cc3ccccc3)c2c1-c1ccccc1Cl,IC50,[6],17.8 µM
same,IC50,[7],35.4 µM
same,inhibition at 0.2 µg/mL,[3],0%
same,inhibition at 2 µg/mL,[4],0%
same,inhibition at 20 µg/mL,[5],50.8%
Nc1nnc2c3ccccc3n(Cc3ccccc3)c2c1-c1ccccc1,inhibition at 0.2 µg/mL,[3],0%
same,inhibition at 2 µg/mL,[4],0%
same,inhibition at 20 µg/mL,[5],20.7%
CC(C)c1ccc(-c2c(N)nnc3c4ccccc4n(CCN(C)C)c23)cc1,IC50,[6],1000 µM
same,IC50,[2],No inhibition
same,inhibition at 0.2 µg/mL,[3],0%
same,inhibition at 2 µg/mL,[4],0%
same,inhibition at 20 µg/mL,[5],20.4%
Cn1c2ccc(Br)cc2c2nnc(N)c(-c3ccccc3)c21,inhibition at 0.2 µg/mL,[3],0%
same,inhibition at 2 µg/mL,[4],0%
same,inhibition at 20 µg/mL,[5],54.2%
CCn1c2ccccc2c2nnc(N)c(-c3ccccc3)c21,IC50,[1],No inhibition
same,IC50,[7],72 µM
same,inhibition at 0.2 µg/mL,[3],0%
same,inhibition at 2 µg/mL,[4],0%
same,inhibition at 20 µg/mL,[5],40.3%
Cn1c2ccccc2c2nnc(N)c(-c3cccc(Br)c3)c21,IC50,[6],63.1 µM
same,IC50,[7],100 µM
same,inhibition at 0.2 µg/mL,[3],0%
same,inhibition at 2 µg/mL,[4],0%
same,inhibition at 20 µg/mL,[5],60.1%
Cc1ccc2c(c1)c1nnc(N)c(-c3ccc(C(C)C)cc3)c1n2C,inhibition at 0.2 µg/mL,[3],0%
same,inhibition at 2 µg/mL,[4],0%
same,inhibition at 20 µg/mL,[5],40.5%
Nc1[nH]nc2c3cc(Br)ccc3nc-2c1-c1ccccc1,IC50,[6],63.1 µM
same,IC50,[7],25.1 µM
same,inhibition at 0.2 µg/mL,[3],9.2%
same,inhibition at 2 µg/mL,[4],44.3%
same,inhibition at 20 µg/mL,[5],91.4%
same,MIC50,[8],4.17 µg/mL
Cn1c2ccccc2c2nnc(N)c(-c3ccccc3)c21,IC50,[6],28.2 µM
same,IC50,[7],~1000 µM
same,inhibition at 0.2 µg/mL,[3],2.3%
same,inhibition at 2 µg/mL,[4],25.5%
same,inhibition at 20 µg/mL,[5],40.2%
CCCn1c2ccccc2c2nnc(N)c(-c3ccc(C(C)C)cc3)c21,inhibition at 0.2 µg/mL,[3],0%
same,inhibition at 2 µg/mL,[4],0%
same,inhibition at 20 µg/mL,[5],20%
